High-throughput results as filed in PubChem.
SENP8 block-1: human SENP8 protease inhibitors, primary screen, biochemical, fluorescence, Nedd8 protein substrate, uHTS. recombinant SENP8. inhibition, % at 20 µM. hit rate 0.64% among 360,000; in the data active = inhibition mostly above about 40%, no sharp cut-off; inactive = mostly below about 27%
HSP90 refold inh: HSP90 inhibitors, primary screen, cell lysate, luminescence. Heat shock protein HSP 90 (rabbit reticulocyte lysate; luciferase refolding). Rabbit reticulocyte lysate, luciferase refolding luminescence, 3 h. hit rate 0.91% among 290,000. inhibition, % at 5.6 µM;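 active = inhibition above the screen-wide mean plus 3 SD, computed separately per campaign, cut at about 16% in these data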;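 also: inhibitors lower the luminescence because luciferase stays unfolded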
SENP6 inh: SENP6 protease inhibitors, primary screen, biochemical, luminescence, uHTS | Recombinant SENP6 catalytic domain, aminoluciferin luminescence | hit rate 1.8% among 330,000 | AID 2599, 2010 | inhibition, % at 10 µM;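 active = inhibition above about 50% at the single tested dose, limit read from the data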
SENP1 inh: human SENP1 catalytic domain inhibitors, primary screen, biochemical, FRET, uHTS | Sentrin-specific protease 1 (Homo sapiens), Q9P0U3 | recombinant SENP1 catalytic domain, CyPet-SUMO1-YPet FRET cleavage | inhibition, % at 10 µM | hit rate 0.21% among 360,000 | AID 624204, 2012;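 active = inhibition at least 30% at 10 µM, raw YFP signal under a set limit, fluorescence ratio 0.5 to 1.5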
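material = recombinant human SENP1 catalytic domain, His6-tagged | quantity = 20 pM enzyme | reagent = 25 nM SUMO1 FRET substrate | compound dosing = 10 µM single point, 0.5% DMSO | timing = 50 min enzyme reaction, room temperature, light-protected | detection = FRET, CFP and YFP emission | control set = no-enzyme low, enzyme-DMSO high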
SENP7 block: SENP7 protease inhibitors, primary screen, biochemical, luminescence, uHTS; Sentrin-specific protease 7 (Homo sapiens), Q9BQF6; recombinant SENP7, Z-RLRGG-aminoluciferin luminescence, 40 min; inhibition, % at 5 µM; hit rate 1.5% among 330,000; AID 434973, 2010;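 active = inhibition above about 50% at the single test dose, limit read from the data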
Target sequence (Q9BQF6 706-1050 limits assumed): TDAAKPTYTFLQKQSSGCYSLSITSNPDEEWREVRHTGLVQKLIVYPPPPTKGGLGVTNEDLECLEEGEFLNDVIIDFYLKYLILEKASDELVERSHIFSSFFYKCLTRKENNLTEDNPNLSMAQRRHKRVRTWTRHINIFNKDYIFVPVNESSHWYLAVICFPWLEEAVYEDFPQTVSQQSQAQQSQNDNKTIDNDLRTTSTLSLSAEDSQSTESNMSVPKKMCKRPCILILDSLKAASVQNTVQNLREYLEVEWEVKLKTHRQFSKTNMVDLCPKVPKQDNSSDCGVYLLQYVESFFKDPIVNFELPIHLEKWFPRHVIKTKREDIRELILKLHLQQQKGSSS
SENP8 block-2: SENP8 protease inhibitors, primary screen, biochemical, luminescence; Sentrin-specific protease 8 (Homo sapiens), Q96LD8; purified SENP8, Z-RLRGG-aminoluciferin cleavage; inhibition, % at 10 µM; hit rate 1.2% among 330,000; in the data active = inhibition above about 50%
SENP8 confirm: SENP8 protease inhibitors, retest, confirmation, biochemical, luminescence, single concentration; shares compounds with SENP7 block; Recombinant SENP8, Z-RLRGG-aminoluciferin luminescence, 60 min; inhibition, % at 12.5 µM; hit rate 40% among 6,200;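 active = mean inhibition across replicates above about 50%, limit read from the data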
SENP6 conf: SENP6 protease inhibitors, confirmation, biochemical, luminescence, single concentration; shares compounds with SENP7 block; recombinant SENP6, Z-RLRGG-aminoluciferin luminescence; inhibition, % at 12.5 µM; hit rate 58% among 6,200
SENP7 confirm: SENP7 protease inhibitors, retest, confirmation, biochemical, luminescence, single concentration; shares compounds with SENP7 block; hit rate 69% among 6,200; recombinant SENP7, Z-RLRGG-aminoluciferin luminescence, 40 min; inhibition, % at 12.5 µM
Casp3 select: caspase-3 protease inhibitors, confirmation, selectivity assay for SENP inhibitor project, biochemical, single concentration. purified caspase-3, Z-DEVD-aminoluciferin luminescence, 60 min. AID 488918, 2010. hit rate 60% among 6,200. inhibition, % at 12.5 µM. shares compounds with SENP7 block;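 active = mean inhibition above about 50%, limit read from the data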
SENP luc ctr: luminescence interference (SENP counter-screen); hit rate 39% among 6,200; shares compounds with SENP7 block; Pre-incubated SENP8/Z-RLRGG-aminoluciferin, luciferase luminescence interference; inhibition, % at 12.5 µM; AID 488919;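 active = mean inhibition above about 50% when retested at one dose, limit read from the data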
A number is an active result; i = inactive; nt = no result given. Compounds with a hit are over-represented: about 2.9% of the library has one in this group of screens.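 The calls were made as follows, unless noted: active = mean inhibition above about 50% in the one-dose retest (limit read from the data); inactive = the rest.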

SMILES | SENP8 block-1 | HSP90 refold inh | SENP6 inh | SENP1 inh | SENP7 block | SENP8 block-2 | SENP8 confirm | SENP6 conf | SENP7 confirm | Casp3 select | SENP luc ctr
O=C(CC1S/C(=N/N=C2CCCCCC2)NC1=O)Nc1ccc(Br)cc1F (stereo not given) | i | i | i | i | i | i | nt | nt | nt | nt | nt
CCCC1=NN(c2ccc([N+](=O)[O-])cc2)C(=O)/C1=C\N(C)C | 52 | i | 95 | i | 96 | 95 | 97 | 97 | 102 | 97 | 97
O=C(Nc1ccc2c(c1)oc1ccccc12)c1ccc(Br)o1 | i | i | i | i | 77 | i | i | i | i | i | i
Cc1nn(C)c(C(=O)NNC(=S)NCC(C)C)c1Cl | i | i | i | i | i | i | nt | nt | nt | nt | nt
C/C(=N/NC(=O)c1cccs1)c1c(C)[nH]n(-c2nc3ccccc3s2)c1=O | i | i | 96.7 | i | 99.2 | 92.8 | 90.3 | 81.1 | 93.8 | 97.8 | 66.5
COc1ccc2ccccc2c1/C=N/Nc1cccc(C(=O)O)c1 | i | i | i | i | i | i | nt | nt | nt | nt | nt
Brc1ccc(-n2cnc(-c3ccccc3)c2)cc1 | i | i | 71 | i | 79 | 69 | 61 | 62 | 92 | 59 | i
CC(C)c1nnc(NC(=O)c2cc3cc(Br)ccc3oc2=O)s1 | i | i | i | i | i | i | nt | nt | nt | nt | nt
Cc1[nH][nH]c(=O)c1N=Nc1ccc(Br)c(Cl)c1 | i | nt | 94 | i | 71 | 86 | i | i | i | i | i
O=C(/C=C/c1cccc(O)c1)c1ccc(N2CCOCC2)cc1 | i | i | 78 | i | 74 | i | i | i | i | i | 51
Cc1ccc(-n2nc3ccc(N)cc3n2)cc1C | i | i | 91 | i | i | 82 | i | 94 | 101 | 82 | 52
Cn1cccc1/C=C1\SC(=S)N(NC(=O)c2ccccc2)C1=O | i | i | nt | i | nt | nt | nt | nt | nt | nt | nt
COc1cc(NC(=O)CCCN2C(=O)NC(C)(C)C2=O)cc(OC)c1 | i | nt | i | i | i | i | nt | nt | nt | nt | nt
O=C(Nc1cccc(Cl)c1)c1ccc2c(c1)OCCO2 | i | i | 91 | i | 95 | 92 | i | 93 | 101 | 89 | 94
Cc1ccc(C(=O)Nc2scc(-c3ccccc3)c2C(=O)O)o1 | i | i | i | i | 57 | 66 | 86 | 85 | 96 | 92 | 82
CCc1ccc(Nc2nnc(SCC(=O)Nc3ccc(C(=O)O)cc3)s2)cc1 | i | i | i | i | 53 | 52 | i | 51 | i | 60 | i
COc1ccc(NC(=O)c2ccc3c(c2)NC(=O)CS3)cc1S(=O)(=O)Nc1ccc(Br)cc1 | i | i | i | i | i | i | nt | nt | nt | nt | nt
O=[N+]([O-])c1ccc(Cl)c(S(=O)(=O)Nc2cccc(-c3ccc(N4CCCC4)nn3)c2)c1 | i | nt | 92 | i | i | 86 | i | 91 | 98 | 86 | i
O=C1/C(=C/c2ccc([N+](=O)[O-])cc2)CCc2ccccc21 | nt | i | 95 | nt | 98 | 90 | i | 81 | i | i | i
Cc1ccc(C(=O)Nc2sc3c(c2C(=O)O)CCCCC3)o1 | i | i | i | i | 91 | 97 | 98 | 100 | 103 | 98 | 97
O=C(Nc1cccnc1)c1cc(-c2ccccc2O)on1 | i | i | i | i | 96 | 88 | 73 | 72 | 99 | 91 | 89
